Drawing on ChEMBL document CHEMBL4428062, “Human Toll-like Receptor (TLR) 8-Specific Agonistic Activity in Substituted Pyrimidine-2,4-diamines” (J Med Chem, 2016), this text covers Activity and EC50 for 26 molecules.

The source made the active and inactive calls. No cut-off for these calls is given here.

Holding throughout (assay type): cell-based
Test [1] deals with T1, Toll-like receptor 8 (Homo sapiens) (UniProt Q9NR97).
T1 sequence (whole entry): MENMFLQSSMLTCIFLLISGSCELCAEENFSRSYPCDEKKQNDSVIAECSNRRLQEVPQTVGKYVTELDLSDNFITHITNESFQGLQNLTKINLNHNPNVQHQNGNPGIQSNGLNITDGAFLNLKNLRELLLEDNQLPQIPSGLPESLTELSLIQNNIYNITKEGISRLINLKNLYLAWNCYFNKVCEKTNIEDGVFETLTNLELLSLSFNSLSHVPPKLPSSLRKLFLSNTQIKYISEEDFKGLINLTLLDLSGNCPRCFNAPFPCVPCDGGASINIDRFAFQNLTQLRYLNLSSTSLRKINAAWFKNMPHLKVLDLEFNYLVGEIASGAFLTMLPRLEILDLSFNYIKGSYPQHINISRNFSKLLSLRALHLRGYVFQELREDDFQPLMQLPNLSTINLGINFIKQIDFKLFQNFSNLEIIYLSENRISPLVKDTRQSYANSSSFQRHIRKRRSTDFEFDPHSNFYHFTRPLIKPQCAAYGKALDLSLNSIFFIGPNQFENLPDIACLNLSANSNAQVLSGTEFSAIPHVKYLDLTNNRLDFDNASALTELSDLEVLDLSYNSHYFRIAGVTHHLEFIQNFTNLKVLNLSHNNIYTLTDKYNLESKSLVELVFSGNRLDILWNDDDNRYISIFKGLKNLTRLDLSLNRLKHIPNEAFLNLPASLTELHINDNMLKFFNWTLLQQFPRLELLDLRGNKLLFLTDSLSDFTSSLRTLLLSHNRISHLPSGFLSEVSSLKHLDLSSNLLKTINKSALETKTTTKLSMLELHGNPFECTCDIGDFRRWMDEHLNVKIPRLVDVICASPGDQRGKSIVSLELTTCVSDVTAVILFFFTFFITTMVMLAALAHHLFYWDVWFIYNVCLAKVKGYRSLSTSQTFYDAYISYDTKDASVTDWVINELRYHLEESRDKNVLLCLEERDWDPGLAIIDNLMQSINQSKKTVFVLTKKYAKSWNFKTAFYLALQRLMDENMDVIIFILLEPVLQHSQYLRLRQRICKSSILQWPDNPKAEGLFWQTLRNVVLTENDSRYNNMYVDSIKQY
In words: Agonist activity at human TLR8 expressed in HEK293 cells assessed as induction of NF-kappaB activity at 100 uM by secreted alkaline phosphatase reporter gene assay. In a few lines: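 TLR8 reporter HEK293 cells carrying an NF-κB/AP-1-inducible secreted alkaline phosphatase were exposed to stimuli, with 100 µM as the top concentration tested. sAP released into the supernatant was read at 620 nm with a chromogenic substrate. Samples were run in quadruplicate.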
Background: In a reporter assay the amount or activity of a reporter protein is the signal.

In test [2] the target is T2, Toll-like receptor 9 (Homo sapiens) (UniProt Q9NR96).
T2 sequence (whole entry): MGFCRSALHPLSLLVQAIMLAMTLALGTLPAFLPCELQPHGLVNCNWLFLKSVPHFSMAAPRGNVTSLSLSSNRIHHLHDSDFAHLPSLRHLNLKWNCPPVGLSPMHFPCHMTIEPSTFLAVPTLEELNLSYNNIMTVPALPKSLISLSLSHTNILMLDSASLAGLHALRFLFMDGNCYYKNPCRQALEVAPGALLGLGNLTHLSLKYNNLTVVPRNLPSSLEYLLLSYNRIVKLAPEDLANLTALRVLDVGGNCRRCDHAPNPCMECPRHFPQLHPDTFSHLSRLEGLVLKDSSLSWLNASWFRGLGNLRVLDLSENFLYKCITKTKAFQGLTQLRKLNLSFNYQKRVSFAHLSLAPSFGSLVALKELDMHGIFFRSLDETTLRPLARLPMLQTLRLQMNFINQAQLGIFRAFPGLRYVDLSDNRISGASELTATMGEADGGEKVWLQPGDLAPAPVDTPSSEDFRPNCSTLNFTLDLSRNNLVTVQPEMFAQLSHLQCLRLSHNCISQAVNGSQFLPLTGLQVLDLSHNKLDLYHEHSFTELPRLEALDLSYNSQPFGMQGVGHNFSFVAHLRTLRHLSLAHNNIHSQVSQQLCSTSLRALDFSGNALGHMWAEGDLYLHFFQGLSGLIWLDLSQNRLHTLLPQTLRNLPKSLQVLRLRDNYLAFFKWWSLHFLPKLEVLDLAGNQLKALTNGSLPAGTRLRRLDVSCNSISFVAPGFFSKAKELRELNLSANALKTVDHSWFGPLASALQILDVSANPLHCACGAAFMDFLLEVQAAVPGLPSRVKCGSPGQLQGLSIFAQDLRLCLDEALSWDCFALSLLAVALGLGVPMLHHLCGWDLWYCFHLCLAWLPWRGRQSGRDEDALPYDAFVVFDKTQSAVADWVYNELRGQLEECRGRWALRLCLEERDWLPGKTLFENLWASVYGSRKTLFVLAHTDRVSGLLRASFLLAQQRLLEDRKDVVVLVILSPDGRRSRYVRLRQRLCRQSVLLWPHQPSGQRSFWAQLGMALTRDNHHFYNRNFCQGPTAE
In words: Agonist activity at human TLR9 expressed in HEK293 cells assessed as induction of NF-kappaB activity by secreted alkaline phosphatase reporter gene assay. Summed up:
(§1)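 HEK293 reporter lines stably co-transfected with the respective human TLR and an NF-κB/AP-1-driven secreted alkaline phosphatase gene, kept in selection medium. About 10^5 cells/ml were incubated with graded concentrations of stimuli. Supernatant sAP was read spectrophotometrically at 620 nm using a chromogenic substrate in detection medium. EC50 was taken as the arithmetic mean of quadruplicate samples.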

Test [3] deals with Toll-like receptor 2 (Homo sapiens) (UniProt O60603). The test is described as follows: Agonist activity at human TLR2 expressed in HEK293 cells assessed as induction of NF-kappaB activity by secreted alkaline phosphatase reporter gene assay. In a few lines:
as §1

Test [4] has as its target Toll-like receptor 4 (Homo sapiens) (UniProt O00206). The test is described as follows: Agonist activity at human TLR4 expressed in HEK293 cells assessed as induction of NF-kappaB activity by secreted alkaline phosphatase reporter gene assay. Summed up:
as §1

For test [5], the target named is Toll-like receptor 3 (Homo sapiens) (UniProt O15455). In words: Agonist activity at human TLR3 expressed in HEK293 cells assessed as induction of NF-kappaB activity by secreted alkaline phosphatase reporter gene assay. In a few lines:
as §1

Test [6] concerns the target T3, Toll-like receptor 7 (Homo sapiens) (UniProt Q9NYK1).
T3 sequence (whole entry): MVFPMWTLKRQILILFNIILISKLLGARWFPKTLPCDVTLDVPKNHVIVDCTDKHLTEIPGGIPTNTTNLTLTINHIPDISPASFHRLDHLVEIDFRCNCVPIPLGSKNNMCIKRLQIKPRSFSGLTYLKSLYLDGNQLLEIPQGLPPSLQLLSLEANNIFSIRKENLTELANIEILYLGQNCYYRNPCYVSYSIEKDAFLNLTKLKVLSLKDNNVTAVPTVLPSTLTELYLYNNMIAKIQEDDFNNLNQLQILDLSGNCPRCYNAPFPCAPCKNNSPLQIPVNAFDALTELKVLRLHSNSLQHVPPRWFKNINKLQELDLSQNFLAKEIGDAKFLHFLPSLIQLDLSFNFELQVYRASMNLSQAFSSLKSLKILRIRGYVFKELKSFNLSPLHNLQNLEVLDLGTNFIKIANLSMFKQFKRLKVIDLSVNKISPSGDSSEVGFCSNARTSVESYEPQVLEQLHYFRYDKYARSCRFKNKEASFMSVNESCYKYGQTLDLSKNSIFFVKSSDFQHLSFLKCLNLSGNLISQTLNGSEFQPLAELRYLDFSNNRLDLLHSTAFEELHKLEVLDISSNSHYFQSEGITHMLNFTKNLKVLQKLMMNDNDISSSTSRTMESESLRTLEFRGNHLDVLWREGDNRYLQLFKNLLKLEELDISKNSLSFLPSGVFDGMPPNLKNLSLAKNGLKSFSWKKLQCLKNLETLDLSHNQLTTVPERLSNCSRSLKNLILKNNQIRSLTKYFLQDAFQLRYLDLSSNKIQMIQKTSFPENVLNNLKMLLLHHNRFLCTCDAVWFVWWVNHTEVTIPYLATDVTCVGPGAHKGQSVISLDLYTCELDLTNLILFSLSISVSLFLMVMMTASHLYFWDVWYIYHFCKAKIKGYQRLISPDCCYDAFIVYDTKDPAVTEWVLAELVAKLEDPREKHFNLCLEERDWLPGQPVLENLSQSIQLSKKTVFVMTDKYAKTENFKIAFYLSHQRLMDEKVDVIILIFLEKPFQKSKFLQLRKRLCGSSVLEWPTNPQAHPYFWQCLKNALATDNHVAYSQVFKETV
In words: Agonist activity at human TLR7 expressed in HEK293 cells assessed as induction of NF-kappaB activity by secreted alkaline phosphatase reporter gene assay. In a few lines:
as §1

Test [7] has as its target Toll-like receptor 5 (Homo sapiens) (UniProt O60602). The test is described as follows: Agonist activity at human TLR5 expressed in HEK293 cells assessed as induction of NF-kappaB activity by secreted alkaline phosphatase reporter gene assay. In a few lines:
as §1

The target of another test is T4, Toll-like receptor 8 (Homo sapiens, UniProt Q9NR97).
T4 sequence (Q9NR97 whole entry): T1 sequence (whole entry)
The test is described as follows: Agonist activity at human TLR8 expressed in HEK293 cells assessed as induction of NF-kappaB activity by secreted alkaline phosphatase reporter gene assay. In a few lines:
as §1

Chain of Toll-like receptor 2 (Homo sapiens) (O60603 whole entry): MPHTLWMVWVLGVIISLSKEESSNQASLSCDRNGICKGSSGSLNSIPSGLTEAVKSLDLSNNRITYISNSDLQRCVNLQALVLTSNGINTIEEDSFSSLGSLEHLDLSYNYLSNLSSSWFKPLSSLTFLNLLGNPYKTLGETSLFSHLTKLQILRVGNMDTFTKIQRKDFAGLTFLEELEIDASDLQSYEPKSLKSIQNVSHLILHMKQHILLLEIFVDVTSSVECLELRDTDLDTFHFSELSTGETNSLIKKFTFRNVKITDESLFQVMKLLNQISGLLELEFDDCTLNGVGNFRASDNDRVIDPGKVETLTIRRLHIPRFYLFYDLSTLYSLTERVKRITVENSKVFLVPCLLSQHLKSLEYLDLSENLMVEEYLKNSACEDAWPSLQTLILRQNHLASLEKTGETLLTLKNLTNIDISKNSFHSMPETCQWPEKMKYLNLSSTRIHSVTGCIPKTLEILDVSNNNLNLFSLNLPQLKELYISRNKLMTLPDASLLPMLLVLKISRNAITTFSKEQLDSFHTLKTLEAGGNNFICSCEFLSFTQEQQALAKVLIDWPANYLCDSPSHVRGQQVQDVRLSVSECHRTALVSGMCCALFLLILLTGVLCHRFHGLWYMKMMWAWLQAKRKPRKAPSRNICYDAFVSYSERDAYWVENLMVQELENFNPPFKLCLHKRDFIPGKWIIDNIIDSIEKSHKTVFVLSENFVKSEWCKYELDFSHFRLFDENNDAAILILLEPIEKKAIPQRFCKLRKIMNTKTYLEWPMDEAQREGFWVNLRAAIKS
Chain of Toll-like receptor 3 (Homo sapiens) (O15455 whole entry): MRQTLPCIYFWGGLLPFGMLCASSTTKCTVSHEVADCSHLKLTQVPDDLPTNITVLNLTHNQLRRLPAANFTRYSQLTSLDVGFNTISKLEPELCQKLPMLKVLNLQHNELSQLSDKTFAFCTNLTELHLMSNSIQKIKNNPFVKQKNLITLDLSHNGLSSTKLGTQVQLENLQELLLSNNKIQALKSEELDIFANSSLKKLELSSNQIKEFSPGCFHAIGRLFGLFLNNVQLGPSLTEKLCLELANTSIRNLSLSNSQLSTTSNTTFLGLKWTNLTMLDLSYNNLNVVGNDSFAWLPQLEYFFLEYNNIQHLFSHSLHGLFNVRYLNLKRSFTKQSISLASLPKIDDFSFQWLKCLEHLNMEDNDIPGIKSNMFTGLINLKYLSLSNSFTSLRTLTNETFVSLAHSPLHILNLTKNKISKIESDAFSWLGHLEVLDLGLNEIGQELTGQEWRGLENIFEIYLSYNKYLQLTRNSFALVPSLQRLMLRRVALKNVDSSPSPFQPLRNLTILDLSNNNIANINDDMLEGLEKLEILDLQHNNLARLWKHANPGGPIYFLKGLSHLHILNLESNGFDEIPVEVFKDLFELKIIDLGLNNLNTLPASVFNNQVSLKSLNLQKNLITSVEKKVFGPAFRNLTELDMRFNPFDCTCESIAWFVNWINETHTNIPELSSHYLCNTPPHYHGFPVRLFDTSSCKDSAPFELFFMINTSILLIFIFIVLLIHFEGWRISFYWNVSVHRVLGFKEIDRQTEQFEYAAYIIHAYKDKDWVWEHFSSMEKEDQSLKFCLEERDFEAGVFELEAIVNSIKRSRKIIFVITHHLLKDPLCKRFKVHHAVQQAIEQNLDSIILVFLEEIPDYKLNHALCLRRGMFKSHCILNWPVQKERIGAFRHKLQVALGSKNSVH
Chain of Toll-like receptor 5 (Homo sapiens) (O60602 whole entry): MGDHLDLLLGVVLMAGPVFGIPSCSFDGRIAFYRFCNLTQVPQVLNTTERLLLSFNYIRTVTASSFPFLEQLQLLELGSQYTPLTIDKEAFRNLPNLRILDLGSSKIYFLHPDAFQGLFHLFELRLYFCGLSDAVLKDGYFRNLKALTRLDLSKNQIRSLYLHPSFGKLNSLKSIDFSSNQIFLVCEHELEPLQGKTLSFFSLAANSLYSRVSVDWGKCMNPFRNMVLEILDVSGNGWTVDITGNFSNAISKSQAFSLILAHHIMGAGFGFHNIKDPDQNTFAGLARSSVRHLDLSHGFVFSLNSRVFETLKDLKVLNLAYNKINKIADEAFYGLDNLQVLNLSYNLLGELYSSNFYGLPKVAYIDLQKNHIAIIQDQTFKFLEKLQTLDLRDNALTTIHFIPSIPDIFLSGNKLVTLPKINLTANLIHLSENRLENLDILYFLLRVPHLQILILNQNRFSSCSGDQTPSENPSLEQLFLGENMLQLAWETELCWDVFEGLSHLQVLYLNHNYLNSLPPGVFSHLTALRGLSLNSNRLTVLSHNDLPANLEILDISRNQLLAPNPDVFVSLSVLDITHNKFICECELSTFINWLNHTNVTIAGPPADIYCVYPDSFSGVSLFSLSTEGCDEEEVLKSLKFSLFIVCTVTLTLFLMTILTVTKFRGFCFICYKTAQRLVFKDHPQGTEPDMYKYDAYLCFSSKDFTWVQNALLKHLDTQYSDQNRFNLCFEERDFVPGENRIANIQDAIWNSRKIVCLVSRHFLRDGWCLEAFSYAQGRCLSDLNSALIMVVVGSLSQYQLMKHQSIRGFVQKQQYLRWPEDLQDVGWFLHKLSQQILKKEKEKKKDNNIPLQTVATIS
Chain of Toll-like receptor 4 (Homo sapiens) (O00206 whole entry): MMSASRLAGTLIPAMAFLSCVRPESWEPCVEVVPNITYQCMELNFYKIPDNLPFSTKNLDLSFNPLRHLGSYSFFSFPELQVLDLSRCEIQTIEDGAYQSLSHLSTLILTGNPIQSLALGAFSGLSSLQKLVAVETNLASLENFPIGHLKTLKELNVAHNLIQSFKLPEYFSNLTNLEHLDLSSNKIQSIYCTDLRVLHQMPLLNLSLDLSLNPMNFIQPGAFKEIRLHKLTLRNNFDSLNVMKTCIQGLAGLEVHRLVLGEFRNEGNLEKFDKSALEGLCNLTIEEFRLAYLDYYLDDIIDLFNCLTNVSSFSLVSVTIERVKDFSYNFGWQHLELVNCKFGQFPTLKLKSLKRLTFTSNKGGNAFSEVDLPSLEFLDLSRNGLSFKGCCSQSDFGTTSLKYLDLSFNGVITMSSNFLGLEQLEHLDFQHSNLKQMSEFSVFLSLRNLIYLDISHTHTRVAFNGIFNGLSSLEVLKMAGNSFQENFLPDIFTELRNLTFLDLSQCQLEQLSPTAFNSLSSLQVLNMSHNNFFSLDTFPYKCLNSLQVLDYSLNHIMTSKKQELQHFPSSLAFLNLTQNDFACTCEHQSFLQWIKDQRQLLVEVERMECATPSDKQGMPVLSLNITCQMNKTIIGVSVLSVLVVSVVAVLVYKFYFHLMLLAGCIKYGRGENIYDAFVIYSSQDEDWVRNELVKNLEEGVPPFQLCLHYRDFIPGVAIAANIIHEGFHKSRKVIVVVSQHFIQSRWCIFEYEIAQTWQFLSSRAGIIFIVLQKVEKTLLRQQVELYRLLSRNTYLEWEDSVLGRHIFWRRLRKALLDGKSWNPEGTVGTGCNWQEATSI

For `CCCCNc1nc(N)nc(-c2ccccc2)c1CCCN`, the outcome in test [1] was inactive.

As for `CCCCNc1cc(Cl)nc(N)n1`, the outcome in test [1] was inactive.

On to `CCCCNc1nc(N)nc(N)c1I`, for which the outcome in test [1] was inactive.

Regarding `CCCCNc1nc(N)nc(C)c1CCCN`, the outcome in test [2], in test [3], in test [4], in test [5], in test [6] and in test [7] was inactive.

As a reminder, the EC50 is the concentration giving half of the maximal effect. On to `CCCCNc1nc(N)nc(C)c1Cl`, for which the EC50 at Toll-like receptor 8 was found to be 20 µM.

For `CCCNc1nc(N)nc(C)c1I`, the result in test [1] was inactive.

With `CCCCNc1cc(OC)nc(N)n1`, the result in test [1] was inactive.

`CCCCOc1nc(N)nc(C)c1I`: the outcome in test [1] was inactive.

In the case of `CCCCNc1nc(N)nc(C)c1Cc1ccccc1`, the 50% effective concentration (EC50) on Toll-like receptor 8 turned out to be 1.2 µM.

Regarding `CCCCN(Cc1ccccc1)c1nc(N)nc(C)c1I`, the outcome in test [1] was inactive.

On to `CCCCNc1nc(N)nc(-c2ccccc2)c1I`, for which, in test [1], the outcome was inactive.

With `CCCCNc1cc(C)nc(N)n1`, the result in test [2], in test [3], in test [4], in test [5], in test [6] and in test [7] was inactive.

On to `CCCCSc1nc(N)nc(C)c1I`, for which the outcome in test [1] was inactive.

For the molecule `CCCCNc1nc(N)nc(Cl)c1I`, the outcome in test [1] was inactive.

In the case of `CCCCNc1nc(N)nc(C)c1Br`, on Toll-like receptor 8, the 50% effective concentration (EC50) turned out to be 8.5 µM.

As to `CCCCNc1nc(N)nc(C)c1F`, at Toll-like receptor 8, the EC50 was determined as 34 µM.

As to `CCCCNc1nc(N)ncc1I`, the result in test [1] was inactive.

On to `CCCCNc1cc(N)nc(N)n1`, for which the outcome in test [1] was inactive.

On to `CCCCCc1nc(N)nc(C)c1I`, for which the outcome in test [1] was inactive.

As to `CCCCCCNc1nc(N)nc(C)c1I`, the outcome in test [1] was inactive.

Turning to `CCCCN(C)c1nc(N)nc(C)c1I`, the result in test [1] was inactive.

Regarding `CCCC#Cc1cc(C)nc(N)n1`, the result in test [1] was inactive.

For `CCCCCNc1nc(N)nc(C)c1I`, on Toll-like receptor 8, the EC50 worked out at 3.7 µM.

As for `CCCCNc1nc(N)nc(OC)c1I`, the result in test [1] was inactive.

For `CCCCCc1cc(C)nc(N)n1`, the result in test [1] was inactive.

Turning to `CCCCNc1nc(N)nc(C)c1CCCCCN`, the concentration giving a half-maximal response (EC50) at Toll-like receptor 8 is 0.3 µM.
